Experimental data: ChEMBL document CHEMBL4196173, “Stabilized β-Hairpin Peptide Inhibits Insulin Degrading Enzyme” (J Med Chem, 2018)
pIC50, pKd: −log10 of the molar value. Calls of active or inactive are those of the source. The calls are words filed in the database; no cut-off is given here.

Columns and labels:
[1] = system: Mus musculus; test: Induction of insulin levels in lean C57BL/6J mouse at 80 mg/kg, ip after 30 to 120 mins post injection by ELISA; type: functional, organism-based
Procedure, shortened: (§1)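 Male lean C57BL/6J mice received 80 mg kg−1 i.p. (n = 5) or PBS. At 30 or 120 min, heparinized blood was taken from tail or eye socket and spun to plasma. Insulin (5 μL plasma), C-peptide, glucagon, beta-endorphin and TNF alpha (10 μL each) were measured by ultrasensitive ELISA. Mean ± SEM, two-tailed t test.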

[2] = system: Mus musculus; test: Effect on basal beta-endrophins levels in lean C57BL/6J mouse at 80 mg/kg, ip after 30 to 120 mins post injection by ELISA; type: ADME, organism-based; conditions: in vivo; procedure, shortened: as §1
[3] = target: T1, Insulin-degrading enzyme (Mus musculus, UniProt Q9JHR7); test: Inhibition of mouse His-tagged IDE (42 to 1019 residues) using fluorophore/quencher-tagged RPPGFSAFK(Dnp)-OH peptide as substrate preincubated for 10 mins followed by substrate addition measured over 5 mins by TR-FRET assay
T1 sequence (Q9JHR7 whole entry): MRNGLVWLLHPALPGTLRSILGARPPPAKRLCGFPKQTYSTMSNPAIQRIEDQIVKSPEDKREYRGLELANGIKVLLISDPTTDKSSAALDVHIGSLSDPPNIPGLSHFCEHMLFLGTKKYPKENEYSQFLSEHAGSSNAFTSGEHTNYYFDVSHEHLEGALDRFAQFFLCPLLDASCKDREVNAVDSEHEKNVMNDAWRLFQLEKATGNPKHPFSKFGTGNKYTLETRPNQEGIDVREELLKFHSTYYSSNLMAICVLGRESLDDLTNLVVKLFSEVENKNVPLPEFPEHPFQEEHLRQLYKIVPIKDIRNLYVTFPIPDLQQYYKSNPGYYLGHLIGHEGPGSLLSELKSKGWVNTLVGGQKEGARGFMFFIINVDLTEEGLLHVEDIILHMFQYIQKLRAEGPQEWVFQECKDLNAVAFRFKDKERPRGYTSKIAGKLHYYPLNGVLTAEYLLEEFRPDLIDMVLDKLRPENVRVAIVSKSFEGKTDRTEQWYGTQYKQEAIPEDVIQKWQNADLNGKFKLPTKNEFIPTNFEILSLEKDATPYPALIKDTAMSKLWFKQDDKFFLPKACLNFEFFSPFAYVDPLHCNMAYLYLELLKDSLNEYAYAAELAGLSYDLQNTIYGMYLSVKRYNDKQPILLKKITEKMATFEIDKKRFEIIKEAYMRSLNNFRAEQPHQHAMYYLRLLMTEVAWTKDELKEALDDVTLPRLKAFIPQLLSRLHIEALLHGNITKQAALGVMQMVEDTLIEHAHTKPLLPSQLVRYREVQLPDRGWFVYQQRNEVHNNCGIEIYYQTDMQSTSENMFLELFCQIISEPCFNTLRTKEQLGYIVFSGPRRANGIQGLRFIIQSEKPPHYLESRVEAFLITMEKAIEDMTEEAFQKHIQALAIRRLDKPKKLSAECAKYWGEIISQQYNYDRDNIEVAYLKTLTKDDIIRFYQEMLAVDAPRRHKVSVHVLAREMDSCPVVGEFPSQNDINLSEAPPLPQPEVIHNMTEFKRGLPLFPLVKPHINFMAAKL

[4] = system: Mus musculus; test: Effect on amyloid beta (1-40) levels in lean C57BL/6J mouse brain at 80 mg/kg, ip administered per another day measured after 4 hrs to 11 days post injection by ELISA; type: ADME, organism-based; conditions: in vivo
Procedure, shortened: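 Male lean C57BL/6J mice received 80 mg kg−1 i.p. every other day (n = 5) or PBS vehicle. Brains (~350 mg) were Dounce-homogenized in PBS with 1 mM PMSF and spun at 13,000 rpm for 30 min at 277 K. Supernatant Aβ(1–40) was measured by ELISA at 4 h, 24 h, 7 days and 11 days. Mean ± SEM, two-tailed t test.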

[5] = system: HeLa; test: Cytotoxicity against human HeLa cells assessed as reduction in cell viability at <300 uM after 24 hrs at 310 K by MTT assay; type: cell-based
Procedure, shortened: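 HeLa cells were grown overnight in DMEM with 10% FBS, then exposed to serial dilutions starting at 300 μM in medium with 5% FBS for 24 h at 310 K under 5% CO2. MTT was added for a further 4 h and formazan absorbance read at 490 nm. Three independent experiments in duplicate.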

[6] = target: Insulin-degrading enzyme (Homo sapiens, UniProt P14735, E111Q); test: Binding affinity to IDE E111Q mutant (unknown origin) using N-terminal FITC-labeled compound after 2 hrs in absence of light at 298 K by fluorescence polarization assay
Insulin-degrading enzyme (Homo sapiens, UniProt P14735, E111Q), sequence (P14735 whole entry E111Q): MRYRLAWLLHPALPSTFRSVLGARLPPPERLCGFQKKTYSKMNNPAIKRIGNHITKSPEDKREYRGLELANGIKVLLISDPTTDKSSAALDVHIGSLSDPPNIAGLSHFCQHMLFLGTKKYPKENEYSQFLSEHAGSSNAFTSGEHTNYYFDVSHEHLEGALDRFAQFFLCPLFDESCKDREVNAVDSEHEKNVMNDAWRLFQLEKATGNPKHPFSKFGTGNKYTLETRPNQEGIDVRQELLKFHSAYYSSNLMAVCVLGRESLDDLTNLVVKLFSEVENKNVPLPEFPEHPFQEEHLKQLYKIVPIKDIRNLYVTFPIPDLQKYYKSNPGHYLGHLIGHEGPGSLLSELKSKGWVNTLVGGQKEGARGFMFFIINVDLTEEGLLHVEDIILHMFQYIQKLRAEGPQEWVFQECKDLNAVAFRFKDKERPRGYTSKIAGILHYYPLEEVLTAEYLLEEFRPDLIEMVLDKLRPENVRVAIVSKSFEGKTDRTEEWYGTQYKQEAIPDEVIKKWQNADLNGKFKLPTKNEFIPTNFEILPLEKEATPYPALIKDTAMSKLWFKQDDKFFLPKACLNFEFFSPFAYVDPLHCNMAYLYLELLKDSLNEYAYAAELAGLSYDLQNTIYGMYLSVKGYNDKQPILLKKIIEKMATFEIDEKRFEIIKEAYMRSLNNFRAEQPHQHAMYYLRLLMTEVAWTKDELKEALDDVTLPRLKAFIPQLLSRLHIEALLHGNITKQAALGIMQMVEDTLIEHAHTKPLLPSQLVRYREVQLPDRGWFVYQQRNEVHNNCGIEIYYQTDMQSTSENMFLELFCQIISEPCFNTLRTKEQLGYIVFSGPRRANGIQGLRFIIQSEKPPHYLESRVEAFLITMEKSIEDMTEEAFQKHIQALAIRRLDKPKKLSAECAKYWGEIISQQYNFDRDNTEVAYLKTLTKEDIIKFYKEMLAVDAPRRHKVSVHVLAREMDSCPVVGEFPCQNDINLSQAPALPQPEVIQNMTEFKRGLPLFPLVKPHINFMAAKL
Procedure, shortened: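 IDE-E111Q was titrated against 20 nM FITC-labelled peptide in 20 mM Tris-HCl pH 8.0, 50 mM NaCl, 1 mM TCEP and incubated 2 h at 277 K in the dark. Polarization was read at 298 K (ex 480, em 535 nm) and plotted against IDE concentration. Three independent experiments, each in duplicate.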

[7] = target: Insulin-degrading enzyme (Homo sapiens) (UniProt P14735); test: Inhibition of IDE (unknown origin) assessed as potentiation of insulin-induced AKT phosphorylation in rat skeletal muscle cells at 100 uM preincubated up to 12 hrs followed by insulin addition and measured after 10 mins by Western blot analysis; type: cell-based
Insulin-degrading enzyme (Homo sapiens), sequence (P14735 whole entry): as the sequence (P14735 whole entry E111Q) above, with Q111E counted along it
Procedure, shortened: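 Rat skeletal muscle cells were treated with 100 nM IDE plus peptide, for 10 min or at time points up to 24 h with 100 μM. Insulin (10 nM) was then added for 10 min. RIPA lysates were run on 10% SDS-PAGE and blotted for pAKT and AKT with GAPDH as loading control. Densitometry on three regions, two-tailed t test.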

[8] = system: Mus musculus; test: Effect on glucose levels in lean C57BL/6J mouse at 80 mg/kg, ip administered 30 min prior to glucose stimulation measured up to 120 min […]; type: ADME, organism-based; conditions: in vivo
[9] = Drug uptake in brain parenchyma of lean C57BL/6J mouse at 80 mg/kg, iv using FITC-labeled compound by two-photon microscopic analysis; conditions: in vivo

pIC50 [3]: 7.66
pKd [6]: 7.66
inhibition [7]: Active
Drug uptake [9]: Not Active
SMILES: CC(=O)N[C@@H](CCC(=O)O)C(=O)N[C@@H](Cc1c[nH]c2ccccc12)C(=O)N[C@@H](CCCNC(=N)N)C(=O)N[C@@H](Cc1ccccc1)C(=O)N[C@H]1CC(=O)NC[C@@H](C(=O)N[C@@H](CC(C)C)C(=O)N[C@@H](Cc2ccc(O)cc2)C(=O)N[C@@H](CC(C)C)C(=O)N[C@H](C(=O)N[C@@H](CS)C(=O)NCC(N)=O)C(C)C)NC(=O)[C@H](CCC(=O)O)NC(=O)[C@@H]2CCCN2C(=O)[C@H]2CCCN2C(=O)CNC1=O
Activity [1]: Active
Activity [2]: Non-Toxic
Activity [4]: Non-Toxic
Activity [5]: Non-Toxic
Activity [8]: Non-Toxic
